Results published in ChEMBL document CHEMBL1137054, “Synthesis of 5'-substituted fluoro-neplanocin A analogues: importance of a hydrogen bonding donor at 5'-position for the inhibitory activity of S-adenosylhomocysteine hydrolase” (Bioorg Med Chem Lett, 2004).

Assays:
A549 = experiment: Concentration required for 50% inhibition of A549 cell line (human lung carcinoma cells); type: functional, cell-based
Outline: (§1)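 Cytotoxicity in cultured human cancer cells (Col2 colon carcinoma; A549 lung carcinoma). Cells were exposed to serial dilutions of compound, and the value is the concentration giving 50% survival.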

Adenosylhomocysteinase = Adenosylhomocysteinase (Homo sapiens, UniProt P23526); experiment: Inhibitory activity against enzyme S-adenosyl-homocysteine hydrolase of human placenta
Col2 = experiment: Concentration required for 50% inhibition of Col2 cell line (human colon carcinoma cells); type: functional, cell-based; outline: as §1

Chain of Adenosylhomocysteinase (P23526 whole entry): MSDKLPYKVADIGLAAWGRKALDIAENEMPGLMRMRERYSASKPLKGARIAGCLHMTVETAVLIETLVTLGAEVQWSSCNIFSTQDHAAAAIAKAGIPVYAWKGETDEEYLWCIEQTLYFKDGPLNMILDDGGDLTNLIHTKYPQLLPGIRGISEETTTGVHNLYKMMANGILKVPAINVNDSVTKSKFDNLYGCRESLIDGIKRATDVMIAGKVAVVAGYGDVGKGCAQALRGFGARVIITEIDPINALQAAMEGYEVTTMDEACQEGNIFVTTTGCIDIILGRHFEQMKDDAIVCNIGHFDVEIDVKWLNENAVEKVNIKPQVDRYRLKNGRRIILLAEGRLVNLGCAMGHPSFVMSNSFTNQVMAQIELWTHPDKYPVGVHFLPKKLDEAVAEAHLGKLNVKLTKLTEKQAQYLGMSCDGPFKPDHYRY

IC50 (A549) [µM] | IC50 (Adenosylhomocysteinase) [µM] | IC50 (Col2) [µM] | SMILES
53 | > 100 | 35.9 | [N-]=[N+]=NCC1=C(F)[C@@H](n2cnc3c(N)ncnc32)[C@H](O)[C@@H]1O
> 100 | > 100 | > 100 | Nc1ncnc2c1ncn2[C@@H]1C(F)=C(CF)[C@@H](O)[C@H]1O
> 100 | 97.3 | > 100 | Nc1ncnc2c1ncn2[C@@H]1C(F)=C(CS)[C@@H](O)[C@H]1O
4.6 | 0.48 | 1.4 | Nc1ncnc2c1ncn2[C@@H]1C(F)=C(CO)[C@@H](O)[C@H]1O [FLUORO-NEPLANOCIN A]
42.8 | 12.7 | 39.2 | NCC1=C(F)[C@@H](n2cnc3c(N)ncnc32)[C@H](O)[C@@H]1O
